LGR2 antag: Drosophila LGR2 receptor signaling inhibition. AID 720647. hit rate 0.35% among 380,000. HEK293 LGR2, CRE-luciferase, bursicon-stimulated, 4 h. inhibition, % at 9.99 µM;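 active = drop in luminescence signal, shown as inhibition above about 50% in the replicate tests, limit read from the data, passing the limit was not always enough; inconclusive = probably only some replicates passing the limit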;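 also: agonist challenge used bursicon conditioned medium at about half maximal strength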
CaV13 FRET inh: Primary screen for inhibitors of IQ motif and Ca2+-dependent inactivation inhibitor domain binding in CACNA1D, Förster resonance energy transfer in living cells, …. hit rate 0.098% among 340,000. HEK cells, CFP/YFP FRET ICDI-IQ, plate reader, 10 min; percent FRET-ratio fall versus neutral wells. inhibition, % at 12.3 µM. AID 743397;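 active = mean replicate inhibition of at least 30% and at least 1% of replicates passing that level; inconclusive = only one of the two criteria is met; inactive = neither criterion is met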;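 also: 0% = median of the neutral control wells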
TWEAK Fn14 block: TWEAK-Fn14 signaling inhibition. TWEAK-stimulated Fn14 reporter cells, luciferase luminescence, 8 h. inhibition, % at 10 µM. hit rate 2% among 360,000. AID 1159606; in the data active = inhibition above about 50%
TROY NFkB inh: blocks TROY-dependent signaling in reporter cells; hit rate 0.98% among 360,000; Q293 LMP1-TROYcd NF-kB luciferase reporter, 4 h; inhibition, % at 10 µM; AID 1347056;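 active = compounds whose plate-normalised and pattern-corrected inhibition of the luciferase reporter signal at the single screening dose is 50% or more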
Xi reactivation: reactivates the inactive X chromosome in mouse fibroblasts; XiGFP mouse fibroblasts, % GFP-positive cells imaging, 3 d; cells co-treated with 5-aza-dC sensitizer; scaled so ellipticine positive control = 100%; activation, % at 7.58 µM; AID 743238; hit rate 0.055% among 360,000;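 active = mean normalized replicate activation at least 10% and every replicate at or above 10%; inconclusive = only one of the two criteria met; inactive = mean below 10% and not all replicates reach 10%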;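 also: 0% = median of on-plate neutral control wells and 100% = ellipticine 6 µM median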
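System: 68-5-11 XiGFP fibroblast line | Buffer or medium: DMEM containing 5-aza-dC | Compound: Single point | Times: Compounds 3 days, fix/stain 15 min at room temperature | Benchmarks: Positive control ellipticine, 6 µM final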
* = called active by the depositor; ? = inconclusive; . = no result shown. A selection: hits, their analogues and other compounds. The true share with any hit is near 2%.

SMILES | LGR2 antag | CaV13 FRET inh | TWEAK Fn14 block | TROY NFkB inh | Xi reactivation
Cc1cc(C(=O)COC(=O)c2ccc(O)cc2)c(C)n1CC1CCCO1 (configuration not stated) | . | -5 | 50 | 62* | 0
C[C@H](C(=O)N(C)C[C@@H]1OCc2ccccc2-c2c(n(C)c3ccccc23)C(=O)N([C@H](C)CO)C[C@@H]1C)c1ccccc1 | . | . | . | . | 1
Cc1noc(C)c1S(=O)(=O)N(C)C[C@@H]1OCCCC[C@@H](C)Oc2ccc(NC(=O)Nc3ccc(C(F)(F)F)cc3)cc2C(=O)N([C@H](C)CO)C[C@H]1C | -2 | . | . | . | 0
C[C@@H]1CN([C@H](C)CO)C(=O)c2cc(NC(=O)c3ccncc3)ccc2O[C@H]1CN(C)S(=O)(=O)c1ccc(Cl)cc1 | -12 | . | . | . | 0
CCCCC(CC)CN=C(N)NC(N)=NCCCCCCN=C(N)NC(N)=NCC(CC)CCCC (configuration not stated) | . | . | 105* | 71* | .
O=C(CCN1N=C(c2ccccc2)CCC1=O)NCC1COc2ccccc2O1 (configuration not stated) | 3 | -4 | 75* | 12 | 0
O=C(/C=C/Sc1ccccc1)c1ccccc1 | -50 | -9 | 90* | 34 | .
COCCn1c(C)cc(C(=O)CSc2nc3ccccc3o2)c1C | . | -4 | -7 | 5 | .
Cc1nc2c(ccc3nc(NC(=O)C(c4ccccc4)c4ccccc4)sc32)s1 | -23 | -7 | 75* | 30 | 0
NC(=S)N/N=C/c1coc2c(ccc3ccccc32)c1=O | -54 | -6 | 51* | 27 | 0
CC(=O)N(C)C[C@@H]1Oc2ncccc2C(=O)N(C)C[C@H]1C | . | . | . | . | 0
Nc1ccccc1SC(CC(=O)c1ccccc1)c1ccc([N+](=O)[O-])cc1 (configuration not stated) | -114 | -6 | 11 | -25 | 1
CCOC(=O)N1CCN(C(=O)c2ccc3nc(C)sc3c2)CC1 | . | . | 9 | -11 | .
Cc1noc(C)c1S(=O)(=O)Nc1ccc2c(c1)C(=O)N([C@@H](C)CO)C[C@H](C)[C@H](CN(C)S(=O)(=O)c1ccccc1)OCCCC[C@@H](C)O2 | 2 | . | . | . | 0
COc1cccc(C(=O)Nc2ccc3c(c2)OC[C@@H](C)N(C(=O)C2CC2)C[C@@H](C)[C@H](OC)CN(C)C3=O)c1 | 5 | . | . | . | 0
O=C(/C=C/c1ccco1)Nc1nc(-c2ccccc2)cs1 | -18 | -5 | 12 | -51 | 0
CCS(=O)(=O)N1CCCC(C(=O)NCCCN2CCCC2=O)C1 (configuration not stated) | . | . | 64* | . | .
NC(=O)c1cccc(-c2cnc3c(Nc4cccc(OC(F)(F)C(F)F)c4)nccn23)c1 | 8 | -5 | 72* | 46 | 0
Cc1ccc(S(=O)(=O)Nc2ccc3c(c2)C(=O)N([C@H](C)CO)C[C@@H](C)[C@@H](CN(C)C(=O)Nc2c(C)noc2C)OCCCC[C@@H](C)O3)cc1 | 12 | . | . | . | 0
CCC(C)NS(=O)(=O)c1ccc(NC(=O)C(Sc2ccccc2)c2ccccc2)cc1 (configuration not stated) | 30 | -4 | 41 | 41 | 0
Cc1csc(NC(=O)c2cnc3ccccc3n2)n1 | 58* | -4 | 52* | 25 | 0
O=C(c1cccc(C(F)(F)F)c1)N1CCOc2ccccc21 | 0 | -4 | 3 | 1 | 0
CC(C)(C)c1ccc(Nc2n[nH]c3ccccc23)cc1 | -27 | -7 | 53* | 53* | 0
COc1ccc2c3c(n(C)c2c1)[C@@H](CO)N(C(=O)c1cccnc1)CC31CCN(S(C)(=O)=O)CC1 | -27 | . | . | . | 0
O=C(C[C@H]1C[C@@H]2c3cc(NC(=O)Nc4ccccc4F)ccc3O[C@@H]2[C@H](CO)O1)NCc1ccc(Oc2ccccc2)cc1 | -2 | . | . | . | 0
SMILES | LGR2 antag | CaV13 FRET inh | TWEAK Fn14 block | TROY NFkB inh | Xi reactivation
COc1ccc(NC(=O)CCc2nc3ccccc3s2)c(OC)c1 | -37 | -34 | -24 | -1 | 0
COc1ccc(CCNC(=O)c2ccc(CS(=O)(=O)c3ccc(Cl)cc3)o2)cc1OC | 0 | -3 | 26 | 29 | .
CCOc1ccc(-n2c(SCC(=O)Nc3nccs3)nnc2-c2ccoc2C)cc1 | 0 | 179* | -10 | 10 | 0
Cc1sc2ncnc(N3CCC(C(=O)NNC(=O)COc4ccccc4Cl)CC3)c2c1C | -11 | -7 | 41 | 48 | 0
CCOc1ccc(S(=O)(=O)NCCSCc2ccco2)cc1 | 1 | -7 | 11 | 0 | .
CCC(=O)Nc1ccc2nc(C3CC3)n(Cc3ccc(C(C)(C)C)cc3)c(=O)c2c1 | -63 | -1 | 66* | 75* | 0
O=C(Nc1nccs1)c1cccc(N2C(=O)c3cccc4c([N+](=O)[O-])ccc(c34)C2=O)c1 | . | . | 85* | . | .
c1csc(CNc2ncnc3ccc(-c4ccc5c(c4)OCO5)cc23)c1 | . | -5 | -24 | 15 | 0
Cc1cc(/C=N/Nc2ncnc(N)c2[N+](=O)[O-])c(C)n1-c1ccccc1 | 79* | -5 | 98* | 83* | 0
COc1ccc(NC(=O)Nc2cccc(OC)c2)cc1 | . | -3 | -3 | -61 | .
c1ccc(N2CCN(c3ncnc4scc(-c5cccs5)c34)CC2)cc1 | 34 | -5 | 64* | 31 | .
Cc1ccsc1/C=C/c1ccc2cccc(O)c2n1 | . | -8 | -5 | -55 | .
CC(NC(=O)c1ccco1)c1nc(-c2ccc(C(C)(C)C)cc2)no1 (configuration not stated) | -16 | -3 | 57* | 20 | 0
CCOC(=O)c1ccc(Nc2ncnc3c2cnn3C)cc1 | 1 | -3 | -14 | -39 | .
Cc1ccc(-c2nc(-c3nccc4ccccc34)oc2-c2ccccc2)cc1 | ? | -3 | -4 | 63* | 0
CCOc1cccc(/C=C(/C#N)c2nc3ccccc3[nH]2)c1OCC(=O)O | -13 | -7 | 61* | 58* | 0
CO[C@@H]1CN(C)C(=O)c2ccc(NC(C)=O)cc2OC[C@@H](C)N(C(=O)c2ccncc2)C[C@@H]1C | 11 | . | . | . | 0
COc1cc(/C=C2\SC(=S)N(N3CCOCC3)C2=O)cc(OC)c1OC | 16 | -2 | 4 | -6 | ?
Cc1ccc(C(=O)c2oc3ccccc3c2NC(=O)c2cc(-c3ccccc3O)n[nH]2)cc1 | 4 | -5 | -7 | 5 | 23*
Cc1cc(C(=O)COC(=O)c2ccc(Cl)c(S(N)(=O)=O)c2)c(C)n1CC1CCCO1 (configuration not stated) | 24 | -3 | 64* | 72* | 0
O=C(CN1C(=O)c2ccccc2S1(=O)=O)c1ccc(O)c(O)c1 | 4 | -4 | 48 | 29 | 0
CCS(=O)(=O)N1CCC(C(=O)Oc2ccc(Cl)cc2)CC1 | 0 | -3 | -2 | -5 | 0
c1ccc(-c2ncc3c(ccc4ccccc43)n2)cc1 | 81* | -4 | 84* | 51* | 0
CCCC(=O)Nc1ccc2c(c1)OC[C@@H](C)N(C(=O)c1ccncc1)C[C@H](C)[C@@H](OC)CN(C)C2=O | -3 | . | . | . | 0

From PubChem BioAssay
